# The list is not random: actives were taken first. Their share in the collection is about 3.5%.
# RGS4 act: RGS4 potentiation or activation; HEK293 M3R/inducible RGS4, carbachol calcium flux Fluo4; active compounds read low; B-score at 10 µM; 310,000 tested, 0.92% active; AID 463111;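 active = B-score of the integrated calcium signal more than 4 SD below the library mean, with starting fluorescence not abnormally high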;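 note: negative B-score means reduced calcium response which marks RGS4 activation or potentiation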
#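 Test system: HEK293 cells with stable M3R and inducible RGS4; also added: carbachol at ECmax as muscarinic agonist stimulus; schedule: dye loading 30 min 37 °C, buffer rest 30 min RT; technique: kinetic calcium fluorescence imaging with Fluo4-AM dye, 2 µM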
# MrgX1 ag: human MrgX1 receptor agonism, primary screen | Q96LB2 | MrgX1-HEK293 cells, Fluo-4 calcium fluorescence, agonist mode; active compounds read high | B-score at 10 µM | 310,000 tested, 0.44% active | AID 588627;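 active = calcium response B-score plate-corrected fluorescence ratio at least 3 library SD, with starting fluorescence B-score inside 5 SD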
# Target sequence (Q96LB2 whole entry, looked up): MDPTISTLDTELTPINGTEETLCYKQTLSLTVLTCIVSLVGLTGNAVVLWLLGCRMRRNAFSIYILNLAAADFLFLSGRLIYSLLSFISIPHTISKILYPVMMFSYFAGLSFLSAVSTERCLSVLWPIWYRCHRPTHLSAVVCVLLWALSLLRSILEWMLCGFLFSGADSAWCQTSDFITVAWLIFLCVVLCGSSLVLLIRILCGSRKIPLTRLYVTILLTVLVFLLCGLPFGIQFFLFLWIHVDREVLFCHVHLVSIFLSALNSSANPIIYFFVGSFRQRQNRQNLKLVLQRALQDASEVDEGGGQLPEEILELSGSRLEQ
#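 Material – MrgX1-expressing HEK293 cells · Input – 15,000 cells seeded per well · Dosing – compound as first of three additions · Times – overnight seeding, then 1 h dark dye loading · Measured by – kinetic Fluo-4 NW fluorescence of intracellular calcium · Read-out – B-scored fluorescence response ratio · Benchmarks – positive and negative control wells on each plate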
# RGS4 block: human RGS4 inhibition; HEK293 M3R/RGS4 inducible, Fluo-4 calcium flux; active compounds read high; triggered by carbachol at its EC20; B-score at 10 µM; 310,000 tested, 0.45% active;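 active = B-score, a plate-corrected calcium signal, over three deviations above library mean, with baseline fluorescence within five deviations of library mean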;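 note: RGS4 expression induced by doxycycline in cells with stable M3 receptor; B-score is computed from the integrated fluorescence ratio over baseline after carbachol; higher B-score means a larger calcium signal and so more RGS4 inhibition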
# Target sequence (P49798 whole entry, looked up): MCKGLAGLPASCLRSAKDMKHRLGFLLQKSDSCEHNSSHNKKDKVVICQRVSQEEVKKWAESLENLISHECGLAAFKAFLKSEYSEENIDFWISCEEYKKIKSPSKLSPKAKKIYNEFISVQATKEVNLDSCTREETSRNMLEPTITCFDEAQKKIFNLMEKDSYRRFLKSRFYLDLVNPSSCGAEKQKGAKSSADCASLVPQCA
# MrgX1 PAM: allosterically activates human MrgX1 receptor signaling; 310,000 tested, 0.63% active; B-score at 10 µM; AID 588675; Q96LB2; MrgX1-HEK293, Fluo-4 calcium flux, FDSS; active compounds read high;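 active = plate-corrected calcium response at least 3 library SD above typical, normal starting fluorescence, not activating the receptor alone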;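 note: compound read alongside a low EC10 to EC30 dose of BAM8-22 agonist; peak minus trough fluorescence over baseline measured at the second addition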
# MrgX1 antag: antagonists of human MrgX1 receptor; MRGX1-HEK293 calcium flux, Fluo-4, BAM8-22 antagonism; active compounds read low; B-score at 10 µM; 310,000 tested, 1.3% active; AID 588676;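 active = calcium-response B-score plate-corrected more than 3 library SD below zero, starting fluorescence within 5 deviations, no agonist response on first addition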;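 note: peak minus trough fluorescence over baseline after final BAM8-22 challenge near maximal dose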
# MrgX1 antag conf: human MrgX1 receptor antagonism, re-confirmation screen; shares compounds with MrgX1 antag; remaining BAM8-22 calcium response % of control (active compounds read low), % at 10 µM; 2,300 tested, 19% active; MrgX1-HEK293, BAM8-22 calcium flux, Fluo-4; active compounds read low;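 active = remaining agonist calcium response no higher than 100% minus 3 SD of agonist-only control wells, with starting fluorescence near control levels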;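 note: agonist BAM8-22 given at a near maximal EC90 to ECmax level; peak minus minimum fluorescence divided by baseline after agonist addition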
# HEK293 Ca flux: activity in parental HEK293 cells lacking MrgX1; AID 624111; shares compounds with MrgX1 antag; 4,000 tested, 2% active; fluorescence ratio F(max-min)/F0 at 10 µM; Fluo-4 calcium fluorescence, FDSS;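 active = duplicate-averaged calcium fluorescence ratio at least three times the standard deviation of buffer wells, a nonspecific response in parental cells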
# HEK293 Ca counter: counter-screen for MrgX1 allosteric activators: effect in parental HEK293 cells | shares compounds with MrgX1 antag | parental HEK293 calcium flux, Fluo-4 fluorescence ratio; active compounds read high | fluorescence ratio F(max-min)/F0 at 10 µM | 4,000 tested, 0.4% active;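 active = calcium fluorescence ratio, averaged over duplicates, at least 3 SD of the buffer-well ratio, meaning a nonspecific response in receptor-free cells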;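 note: untransfected parental HEK293 lacking MrgX1 used as counterscreen for MrgX1 allosteric activators; fluorescence change taken during the second addition on a kinetic imager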
# HEK293 Ca cntr2: MrgX1 activator counter-screen hit in parental HEK293 cells | shares compounds with MrgX1 antag | Fluo-4 calcium fluorescence (FDSS); active compounds read high | fluorescence ratio F(max-min)/F0 at 10 µM | 4,000 tested, 8.7% active;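 active = calcium fluorescence ratio at least three times the spread of buffer wells, meaning a non-specific response in parental cells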
# * marks the source's active call; other numbers are inactive results; i = inactive; . = not tested or not shown; ! = repeats disagree.
SMILES,RGS4 act,MrgX1 ag,RGS4 block,MrgX1 PAM,MrgX1 antag,MrgX1 antag conf,HEK293 Ca flux,HEK293 Ca counter,HEK293 Ca cntr2
CNS(=O)(=O)c1cccc(C(=O)OCC(=O)N2CCCC2)c1,i,i,i,i,i,.,.,.,.
CC(C)Oc1ccc(C(=O)NC2CCCCC2)cc1,i,i,i,i,i,.,.,.,.
Cc1csc(Sc2nc3c(c(=O)[nH]c(=O)n3C)n2Cc2ccccc2Cl)n1,i,i,i,i,-8.8*,i,i,i,i
COc1ccc(-c2noc(CCCC(=O)NC3CCCCC3)n2)cc1,i,i,i,i,i,.,.,.,.
CC(/C=N/NC(=O)Cn1cnc2ccccc21)=C\c1ccccc1,i,i,i,i,i,.,.,.,.
C=CCn1c(SCC(=O)Nc2cc(C)on2)nnc1C1COc2ccccc2O1 (centres undefined),i,i,i,i,-6.1*,85%*,i,i,i
c1cc2c(cc1OCCNC1CCCC1)CCC2,i,i,i,i,i,.,.,.,.
CC(=O)N1CCN(c2ccc(NC(=O)COc3ccc(Cl)cc3Cl)cc2)CC1,i,i,i,i,-7*,85%*,i,i,i
O=C(CCNC(=O)c1ccc(Br)cc1)NCc1ccncc1,i,i,i,i,-6.1*,i,i,i,i
O=C(CCSc1ccc(Br)cc1)Nc1cccnc1,i,i,i,i,i,.,.,.,.
COc1cc(NC(=O)CC(C)C)ccc1NC(=O)c1ccco1,i,i,i,i,-5.2*,i,i,i,i
C=CCn1cnc2c(nnn2Cc2ccc(F)cc2)c1=O,i,i,i,i,i,.,.,.,.
CN1CCN(S(=O)(=O)c2cccc(C(=O)N(Cc3nnc(-c4ccccc4Cl)o3)C3CC3)c2)CC1,i,i,i,i,i,.,.,.,.
O=C1N/C(=N\S(=O)(=O)Cc2ccccc2)S/C1=C/c1cc([N+](=O)[O-])ccc1O,i,i,i,i,i,.,.,.,.
CCS(=O)(=O)C1=NN2C(=N)/C(=C\c3ccc(OS(=O)(=O)c4ccccc4)c(OC)c3)C(=O)N=C2S1,i,i,i,i,i,.,.,.,.
Cn1c(SCC(=O)c2c(N)n(C)c(=O)n(C)c2=O)nnc1-c1ccccc1F,i,i,i,i,-5.2*,i,i,i,i
O=C(Nc1ccc(S(=O)(=O)Nc2ccccc2)cc1)c1ccc(CN2CCOCC2)cc1,i,i,i,i,-4.6*,79%*,i,i,i
CSc1ccccc1OCc1cc(C(=O)N(C)Cc2cnccn2)no1,i,i,i,i,i,.,.,.,.
CC1(C)C2CCC13CS(=O)(=O)N[C@@H]3C2 (some centres undefined),i,i,i,i,-9.4*,i,i,i,i
O=C(Oc1ccc(-c2nnco2)cc1)N1CCOCC1,i,i,i,i,-5*,i,i,i,i
Cc1cc(C)c(S(=O)(=O)C(C)C)c(=O)[nH]1,i,i,i,i,i,.,.,.,.
COc1ccc(Cc2noc(CN3CCN(C4CCc5ccccc5C4)CC3)n2)cc1OC (centres undefined),i,i,i,i,i,.,.,.,.
O=C1CCCC(O)=C1N=Nc1ccc(C(=O)O)cc1,i,i,i,i,i,.,.,.,.
Cc1nc(NCc2ccccn2)c2c3c(sc2n1)CCCC3,i,i,i,i,-5.2*,i,i,i,i
CC(=O)c1ccc(NC(=O)C(C)NCc2ccccc2Cl)cc1 (centres undefined),i,i,i,i,-6.2*,i,i,i,i
SMILES,RGS4 act,MrgX1 ag,RGS4 block,MrgX1 PAM,MrgX1 antag,MrgX1 antag conf,HEK293 Ca flux,HEK293 Ca counter,HEK293 Ca cntr2
CCCC(C)NC(=O)c1ccc(F)cc1 (centres undefined),i,i,i,i,i,.,.,.,.
COc1ccc(C(=O)COC(=O)Cc2n[nH]c(=O)c3ccccc23)c(OC)c1,i,i,i,i,-8.2*,i,i,i,i
Cc1ccc(S(=O)(=O)NCC(c2ccco2)N2CCc3ccccc3C2)cc1 (centres undefined),i,i,i,i,-5.1*,i,i,i,i
NS(=O)(=O)c1ccc(-n2nncc2C23CC4CC(CC(C4)C2)C3)cc1,i,i,i,i,-7.3*,i,i,i,i
Cc1coc2c(C)c3oc(=O)c(CCC(=O)N[C@@H](C)C(=O)N[C@@H](Cc4ccccc4)C(=O)O)c(C)c3cc12,i,i,i,i,i,.,.,.,.
Cc1cc(C)c(S(=O)(=O)N2CCCc3ccccc32)c(C)c1,i,i,i,i,-7.1*,i,i,i,52*
Cc1oc(CC(C)C)c(CN)c1C(=O)O,i,i,i,i,-4.6*,i,i,i,i
CC(N)C12CC3CC(CC(C3)C1)C2 (centres undefined),i,i,i,i,-5*!,i,i,i,i
COC(=O)c1cccc(NC(=O)c2ccc3c(c2)C(=O)N(C(C)(C)C)C3=O)c1,i,i,i,i,-4.7*,i,i,i,i
CCN1CCN(CCNC(=O)c2ccc(/C=C3\Sc4ccccc4N(Cc4ccccc4F)C3=O)cc2)CC1,-7*,i,i,i,-13*,i,i,i,i
CCOc1ccc2oc(=O)cc(CN3CCOCC3)c2c1,i,i,i,i,-7.3*,i,i,i,i
C=CCOc1ccc(C2C(C(=O)c3ccco3)=C(O)C(=O)N2c2nnc(C)s2)cc1 (centres undefined),i,i,i,i,-5*,i,i,i,i
